# Screening results deposited in PubChem by several laboratories.
# CCR6 antagonist – CCR6 (human) receptor antagonism; inhibition, % at 20 µM; P51684; CHO-K1 CCR6 PathHunter beta-arrestin, luminescence, CCL20-stimulated; 0.49% of 340,000 active;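 active = compounds whose inhibition of the agonist-driven luminescence signal at 20 µM reaches about 50%, limit read from the data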;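 note: cells stimulated with CCL20 at 14 nM final; plate controls were DMSO with CCL20 for no effect and DMSO without agonist for full effect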
# Target sequence (P51684 whole entry, looked up): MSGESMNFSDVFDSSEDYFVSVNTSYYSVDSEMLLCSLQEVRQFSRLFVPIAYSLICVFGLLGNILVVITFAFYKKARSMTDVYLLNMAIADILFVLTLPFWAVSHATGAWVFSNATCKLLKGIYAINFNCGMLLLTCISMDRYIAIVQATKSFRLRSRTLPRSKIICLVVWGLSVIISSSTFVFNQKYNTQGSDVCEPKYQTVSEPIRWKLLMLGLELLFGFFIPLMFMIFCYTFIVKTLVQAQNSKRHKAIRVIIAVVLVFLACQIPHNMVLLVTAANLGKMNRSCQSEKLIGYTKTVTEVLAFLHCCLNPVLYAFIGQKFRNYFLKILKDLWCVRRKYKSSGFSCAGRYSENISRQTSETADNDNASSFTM
# APJ antagonist – APJ receptor antagonism; CHO-K1 APJ beta-arrestin complementation, luminescence; 0.32% of 330,000 active; inhibition, % at 20 µM; P35414;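 active = inhibition above about 40% at 20 µM, limit read from the data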;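 note: cells challenged with 10 nM apelin-13 agonist together with compound; plate controls were apelin-13 plus DMSO wells for no effect and DMSO wells lacking apelin-13 for full effect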
# DAGLB inhibitor – diacylglycerol lipase beta (human) inhibition; HEK293T DAGLB membrane lysate, EnzChek fluorogenic substrate; inhibition, % at 5.17 µM; 0.059% of 340,000 active; AID 504411; in the data active = inhibition above about 34%;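 note: 0% = enzyme with vehicle and 100% = wells lacking enzyme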
# hiPSC survival – enhancers of human iPSC single-cell survival. 0.044% of 360,000 active. survival enhancement, % at 20 µM. hiPSC single-cell survival, ATPlite luminescence; 100% = ROCK inhibitor wells, 0% = DMSO; in the data active = survival enhancement above about 18%;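 note: cells exposed to compounds for 16 hours before the ATP read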
# CXCR6 inh – blocks human CXCR6 beta-arrestin recruitment. 0.36% of 360,000 active. inhibition, % at 20 µM. CHO-K1 PathHunter CXCR6 beta-arrestin, luminescence. O00574; in the data active = inhibition above about 34%, passing the limit was not always enough;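 note: antagonist mode with CXCL16 agonist at 10 nM final; 0% = 10 nM CXCL16 with DMSO and 100% = unstimulated wells without agonist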
# APJ ag – activates the human apelin receptor APJ; CHO-K1 APJ PathHunter beta-arrestin, luminescence; 0% DMSO wells, 100% apelin; 0.11% of 330,000 active; AID 2520; activation, % at 20 µM;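 active = activation more than six SD over the plate average, tested at 20 µM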;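 note: 0% = DMSO alone and 100% = apelin-13 at 10 nM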
#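 Assay system: CHO-K1 APJ beta-arrestin complementation cell line / Compound: single test compound dose, 20 µM final, 1% DMSO / Times: overnight seeding, 90 min compound at 25 °C, 1 h detection / Technique: beta-gal luminescence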
# APJ antag confirm – APJ receptor antagonism confirmation; APJ beta-arrestin recruitment, luminescence, antagonist mode; 66% of 950 active; shares compounds with APJ antagonist; inhibition, % at 20 µM; AID 2766; in the data active = inhibition above about 50%
# Starred values were filed as active, the others as inactive; . = not tested or not shown. A selection: hits, their analogues and other compounds. The true share with any hit is near 0.86%.
SMILES,CCR6 antagonist,APJ antagonist,DAGLB inhibitor,hiPSC survival,CXCR6 inh,APJ ag,APJ antag confirm
O=C(Nc1ccccc1N1CCCCC1)C1CCN(C(=O)c2ccc(Cl)cc2)CC1,12,18,-7,1,-1,-8,.
Cc1noc(C)c1C(=O)NNc1cc(Cl)ccc1Cl,6,-3,1,1,-12,-3,.
Cc1cc(C)nc(NNS(=O)(=O)c2ccc(F)c(Cl)c2)n1,42,53*,-5,-1,21,-22,109*
O=S(=O)(Nc1cccc2cccnc12)c1ccc(S(=O)(=O)N2CCCC2)cc1,45,68*,-1,0,34,-17,48
O=C1c2cccc3c(Nc4ccccc4Cl)c([N+](=O)[O-])cc(c23)C(=O)N1CCO,65*,53*,16,-2,40*,-7,84*
COc1cc(/C=C2\C(=O)ON=C2c2ccccc2)cc(Cl)c1O,50,46*,3,-1,17,-5,66*
Oc1c(C=Nc2cccc3cccnc23)sc2ccccc12,.,92*,.,.,.,-30,143*
C=CCn1c(-c2cccc3ccccc23)n[nH]c1=S,-18,43*,-2,4,4,-2,15
CCOc1c(C(N)=O)c(-c2ccccc2)c2c(=O)[nH]c3ccccc3n12,16,60*,5,-3,35,-8,60*
COc1ccccc1-c1noc2c1C(=O)N(C(=O)OC(C)(C)C)CC2,.,.,-1,-1,3,.,.
Cc1ccc(-c2nnc3n2CCCCC3)cc1,-12,2,1,-1,-2,-2,.
Cc1ccc2cccc(NS(=O)(=O)c3ccccc3)c2n1,39,63*,.,.,.,-20,57*
CC(=O)Nc1ccc(S(=O)(=O)N(C)c2ccccc2)cc1,15,5,4,2,-5,-5,.
CCn1c(COc2cc(C)ccc2C(C)C)nnc1SCC(=O)Nc1nccs1,1,-4,0,0,0,-2,.
Cc1c(C(=O)NCc2ccccc2)sc(=O)n1Cc1ccccc1F,.,.,.,0,6,.,.
CC(=O)c1ccc(S(=O)(=O)N(C)CCCC(=O)NCc2ccc3c(c2)OCO3)cc1,2,-22,3,0,5,4,.
COc1ccc(C(=O)N2CCC(n3nccc3NC(=O)C3CC3)CC2)cc1F,1,6,-3,0,-6,-3,.
O=C1c2cccc([N+](=O)[O-])c2C(=O)N1CCO,-10,9,1,-1,2,1,.
CCN(CC)S(=O)(=O)c1ccc(N/N=C(\C)c2ccc3c(c2)OCO3)c([N+](=O)[O-])c1,-20,-15,-2,-2,-3,1,.
O=C(C=Cc1ccccn1)c1ccccc1,39,.,-2,-2,21,.,.
Cc1ccc(NC(=S)NNc2ncc(C(F)(F)F)cc2Cl)c(C)c1,81*,53*,1,0,65*,-10,49
Cc1[nH]n(C(N)=S)c(=O)c1N=Nc1ccc(S(=O)(=O)N2CCCC2)cc1,47,57*,12,0,28,-13,80*
CCOc1cc(/C=C2\SC(=S)N(C(C(=O)O)c3ccccc3)C2=O)ccc1O (stereo not drawn),50*,49*,11,-1,48*,-8,92*
CC(=O)C(=Cc1ccccc1)c1ccccc1,.,.,.,-1,-6,.,.
OC(CN(Cc1ccccc1)Cc1ccccc1)c1ccccc1 (stereo not drawn),18,.,-13,-1,1,.,.
SMILES,CCR6 antagonist,APJ antagonist,DAGLB inhibitor,hiPSC survival,CXCR6 inh,APJ ag,APJ antag confirm
C=CCn1c(=O)[nH]c2cc(C(=O)N3CC=C(c4ccccc4)CC3)ccc2c1=O,12,52*,5,0,-17,-5,-13
Cc1ccccc1NC(=O)c1ccc(Nc2c([N+](=O)[O-])cc([N+](=O)[O-])c3ccccc23)cc1,60*,57*,19,1,42*,-5,90*
COc1cc(NS(=O)(=O)c2ccc(NC(=S)NC(=O)C3CCCC3)cc2)nc(OC)n1,-3,50*,4,1,5,-2,87*
COC(=O)C1CCN(Cc2c(C(=O)N3C[C@@H](C)O[C@@H](C)C3)nc3ccc(Cl)cn23)CC1,5,14,-3,0,7,-2,.
O=C1c2ccccc2C(=O)c2c1ccc(C(=O)N1CCCCC1)c2NCCO,43,-13,1,-3,10,-1,.
O=C(CCNC(=O)Cn1ccc2ccccc2c1=O)NCCc1ccc(Cl)cc1,0,8,-2,2,-5,-2,.
Cc1ccc(C(=O)CNc2ccc(C)c(Cl)c2)cc1,60*,64*,-4,-1,22,-8,93*
CCOC(=O)C1=C(C)NC(=O)NC1c1c(C)nn(-c2ccccc2)c1Cl (stereo not drawn),3,44*,-2,4,1,1,14
CC(C)(C)OC(=O)C(Cc1ccc(OC(C)(C)C)cc1)NC(=O)CNC(=O)CNC(=O)OCc1ccccc1 (stereo not drawn),21,5,-2,2,-4,2,.
CCOc1cc(/C=C2\C(=O)ON=C2c2ccccc2)cc(Br)c1O,42,46*,1,1,29,-7,74*
S=C1NCCc2ccccc2C1c1ccccc1Cl (stereo not drawn),52*,44*,2,-3,35,-11,87*
CCCn1cnc2c(sc3nc4c(cc32)CSC(C)(C)C4)c1=O,-6,-1,1,4,-5,2,.
O=C(CNc1cccc(Cl)c1)c1ccc(Cl)cc1,47,73*,-1,0,41*,-16,91*
Nc1nc(NCCCN2CCOCC2)nc(Nc2ccccc2F)c1[N+](=O)[O-],11,18,1,0,4,-2,.
O=C(O)c1cccc(Nc2ccc3nonc3c2[N+](=O)[O-])c1,-3,2,3,-1,-4,2,.
O=S1(=O)Nc2c(ccc3cccnc23)-c2ccccc21,61*,53*,6,-3,42*,-11,43
O=[N+]([O-])c1c(Nc2cccc(O)c2)cc(Cl)c2nonc12,104*,94*,4,0,111*,-7,111*
COc1ccc(-c2cnc(C(O)c3ccc(CN4CCCCC4)cc3)[nH]2)cc1 (stereo not drawn),.,.,.,-1,1,.,.
CC(C)CC(=O)N1CCN(c2ccc(NC(=O)c3ccco3)cc2)CC1,8,22,3,2,0,4,.
Cc1ccc(NCCC(=O)c2ccccc2)cc1Cl,5,-10,-4,-1,0,-1,.
O=C(Nc1nnc(SCc2ccc(F)cc2)s1)c1cnccn1,20,49*,4,2,2,-4,60*
COc1ccc(C(=O)CNc2ccccc2CO)cc1,91*,40*,-1,2,18,-8,149*
